Experimental data as given in ChEMBL document CHEMBL3399972, “Structure-activity relationships of a novel pyranopyridine series of Gram-negative bacterial efflux pump inhibitors” (Bioorg Med Chem, 2015).
≈ marks a conversion by molar mass, not a printed value. Calls of active or inactive are those of the source. How the calls were made is not given here.

Key:
[1] = test system: Escherichia coli; test: Inhibition of multidrug resistance efflux pump in Escherichia coli assessed as concentration required to reduce levofloxacin MIC by 4-fold by checkerboard assay
[2] = test system: Escherichia coli; test: Inhibition of multidrug resistance efflux pump in wild-type Escherichia coli AB1157 assessed as concentration required to reduce piperacillin MIC by 4-fold by checkerboard assay
[3] = test system: HeLa; test: Cytotoxicity against human HeLa cells; assay type: cell-based
[4] = test system: Escherichia coli; test: Antibacterial activity against Escherichia coli at 100 uM; assay type: functional, organism-based
[5] = Metabolic stability in mouse liver microsomes assessed as compound remaining at 25 uM after 60 mins by HPLC analysis in presence of NADPH; assay type: ADME; details: read-out: Stability
Summary of the method: (§1)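 Human or mouse liver microsomes at 0.5 mg/mL in 100 mM potassium phosphate pH 7.4 with 3 mM MgCl2, test compound 25 µM final, with or without (control) 2 mM NADPH; 37 °C for one hour, then stopped with equal volume acetonitrile containing 0.1% trifluoroacetic acid. Value: peak area with NADPH relative to no-NADPH control, as percent remaining.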

[6] = Metabolic stability in human liver microsomes assessed as compound remaining at 25 uM after 60 mins by HPLC analysis in presence of NADPH; assay type: ADME; details: read-out: Stability; summary of the method: as §1
[7] = Inhibition of mouse liver microsome CYP3A4 at 3 uM after 10 mins by luminescence assay; assay type: ADME; details: microsomes
[8] = Aqueous solubility of the compound by nephlometric method; assay type: physicochemical
Summary of the method: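 Maximum solubility in water, measured by nephelometry.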

COc1cccc(CCSc2nc(N3CC(C)OC(C)C3)c3c(c2C#N)CC(C)(C)OC3)c1 (stereo unspecified)
INH [1]: 9.4 µM | INH [2]: 1.6 µM | CC50 [3]: > 100 µM | Activity [4]: inactive

CC1(C)Cc2c(C#N)c(SCCc3cccc(F)c3)nc(N3CCOCC3)c2CO1
INH [1]: > 100 µM | INH [2]: 4.7 µM | CC50 [3]: > 100 µM | Activity [4]: inactive

COc1ccccc1CCSc1nc(N2CCOCC2)c2c(c1C#N)CC(C)(C)OC2
INH [1]: 3.1 µM | INH [2]: 3.1 µM | CC50 [3]: > 100 µM | Activity [4]: inactive

CC1(C)Cc2c(C#N)c(SCCCc3ccccc3)nc(N3CCOCC3)c2CO1
INH [1]: > 100 µM | INH [2]: > 100 µM | Activity [4]: inactive

CC1(C)Cc2c(C#N)c(SCCc3ccccc3)nc(N3CCSCC3)c2CO1
INH [1]: > 100 µM | INH [2]: 1.6 µM | CC50 [3]: > 100 µM | Activity [4]: inactive

COc1ccc(CCSc2nc(N3CCOCC3)c3c(c2C#N)CC(C)(C)OC3)cc1
INH [1]: 6.3 µM | INH [2]: 3.1 µM | CC50 [3]: > 100 µM | Activity [4]: inactive

CC1(C)Cc2c(C#N)c(SCCc3ccccc3)nc(N3CCCOCC3)c2CO1
INH [1]: > 100 µM | INH [2]: 1.6 µM | CC50 [3]: > 100 µM | Activity [4]: inactive

CC1(C)Cc2c(C#N)c(SCCc3cccc(-c4nnn[nH]4)c3)nc(N3CCOCC3)c2CO1
INH [1]: > 100 µM | INH [2]: 12.5 µM | CC50 [3]: 20.7 µM | Activity [4]: inactive

COc1ccc(CCSc2nc(N3CCOCC3)c3c(c2C#N)CC(C)(C)OC3)cc1OC
INH [1]: 1.3 µM | INH [2]: 0.8 µM | CC50 [3]: 69.4 µM | Activity [4]: inactive | remaining at 1 h, 25 µM [5]: 5% | remaining at 1 h, 25 µM [6]: 21% | inhibition (INH) [7]: 49% | solubility kinetic [8]: 25 µM (≈ 11.7 µg/mL)

CC1(C)Cc2c(c(N3CCOCC3)nc(SCCc3ccccc3)c2C(N)=O)CO1
INH [1]: > 100 µM | INH [2]: > 100 µM | Activity [4]: inactive

COCCN1CCN(c2nc(SCCc3ccncc3)c(C#N)c3c2COC(C)(C)C3)CC1
INH [1]: 6.3 µM | INH [2]: 50 µM | CC50 [3]: 95.9 µM | Activity [4]: inactive

COCCN1CCN(c2nc(SCCc3ccccc3)c(C#N)c3c2COC(C)(C)C3)CC1
INH [1]: 6.3 µM | INH [2]: 0.4 µM | CC50 [3]: 34.2 µM | Activity [4]: inactive | remaining at 1 h, 25 µM [5]: 0% | remaining at 1 h, 25 µM [6]: 0% | inhibition (INH) [7]: 18% | solubility kinetic [8]: 50 µM (≈ 23.3 µg/mL)

CC1CN(c2nc(SCCc3ccc(NC(=O)C(F)(F)F)cc3)c(C#N)c3c2COC(C)(C)C3)CC(C)O1 (stereo unspecified)
INH [1]: 1.6 µM | INH [2]: 1.6 µM | CC50 [3]: 64 µM | Activity [4]: inactive | remaining at 1 h, 25 µM [5]: 0% | remaining at 1 h, 25 µM [6]: 90% | inhibition (INH) [7]: 66% | solubility kinetic [8]: 12.5 µM (≈ 6.86 µg/mL)

COCCN1CCN(c2nc(SCCc3cccc(F)c3)c(C#N)c3c2COC(C)(C)C3)CC1
INH [1]: > 100 µM | INH [2]: 6.3 µM | CC50 [3]: 37.9 µM | Activity [4]: inactive

CC1(C)Cc2c(C#N)c(SCC(O)c3ccccc3)nc(N3CCOCC3)c2CO1 (stereo unspecified)
INH [1]: > 100 µM | INH [2]: > 100 µM | Activity [4]: inactive

CC1(C)Cc2c(C#N)c(SCCc3nnn[nH]3)nc(N3CCOCC3)c2CO1
INH [1]: > 100 µM | INH [2]: > 100 µM | CC50 [3]: 30.2 µM | Activity [4]: inactive

CC1(C)Cc2c(C#N)c(SCCc3ccc(S(=O)(=O)O)cc3)nc(N3CCOCC3)c2CO1
INH [1]: > 100 µM | INH [2]: > 100 µM | CC50 [3]: 17.2 µM | Activity [4]: inactive

CC1(C)Cc2c(C#N)c(SCCc3cccc(Cl)c3)nc(N3CCOCC3)c2CO1
INH [1]: 3.1 µM | INH [2]: 3.1 µM | CC50 [3]: > 100 µM | Activity [4]: inactive

CC1CN(c2nc(SCCc3ccc(NS(C)(=O)=O)cc3)c(C#N)c3c2COC(C)(C)C3)CC(C)O1 (stereo unspecified)
INH [1]: 6.3 µM | INH [2]: 6.3 µM | CC50 [3]: 67 µM | Activity [4]: inactive

CC1(C)Cc2c(C#N)c(SCCc3ccccc3F)nc(N3CCOCC3)c2CO1
INH [1]: > 100 µM | CC50 [3]: > 100 µM | Activity [4]: inactive

CC1(C)Cc2c(C#N)c(SCCC#N)nc(N3CCOCC3)c2CO1
INH [1]: > 100 µM | INH [2]: > 100 µM | CC50 [3]: > 100 µM | Activity [4]: inactive

CC1(C)Cc2c(c(N3CCOCC3)nc(SCCc3ccccc3)c2C(=N)NO)CO1
INH [1]: > 100 µM | INH [2]: > 100 µM | Activity [4]: inactive

CC1(C)Cc2c(C#N)c(SCCc3ccccn3)nc(N3CCOCC3)c2CO1
INH [1]: 50 µM | INH [2]: 25 µM | CC50 [3]: 78.1 µM | Activity [4]: inactive

COCCN1CCN(c2nc(SCCc3cccc(Br)c3)c(C#N)c3c2COC(C)(C)C3)CC1
INH [1]: 12.5 µM | INH [2]: 2.8 µM | CC50 [3]: 75.1 µM | Activity [4]: inactive

CC1(C)Cc2c(C#N)c(SCC(=O)c3ccccc3)nc(N3CCOCC3)c2CO1
INH [1]: > 100 µM | INH [2]: > 100 µM | Activity [4]: inactive
